{"data": "Measured values pooled from the literature", "target": "Homeodomain-interacting protein kinase 3 (HIPK3, Homo sapiens, UniProt Q9H422)", "read-out": "enzyme activity", "action": "inhibitor", "note": "Compare with care: the assays were run in different laboratories."}
{"SMILES": "O=C(O)c1ccc2c(c1)nc(NCCc1ccccc1)c1ccncc12", "technique": "radiometric", "concentration": "1 µM", "remaining activity [%]": 8}
{"SMILES": "CCN(CC)c1ccc(C2=NNC(=O)CC2C)cc1[N+](=O)[O-] (stereo not shown)", "concentration": "10 µM", "remaining activity [%]": 40}
{"SMILES": "O=C(O)c1ccc2c(c1)nc(Nc1ccc3ccccc3c1)c1ccncc12", "technique": "radiometric", "concentration": "1 µM", "remaining activity [%]": 7}
{"SMILES": "COc1cc(Cl)c(C(=O)N[C@@H](CN[C@H]2CC[C@@H](N)CC2)Cc2ccc(C#N)cc2)cc1-c1ccc(CN[C@H](C)c2ccc(C)cc2)o1", "concentration": "1 µM", "remaining activity [%]": 96}
{"SMILES": "CC(C)(C)c1nc2c(s1)c1nc(N)ncc1c1ccc(NS(=O)(=O)c3c(F)cccc3F)c(F)c12", "technique": "radiometric", "concentration": "1 µM", "remaining activity [%]": 96}
{"SMILES": "Cc1ccc(C(=O)Nc2ccc(CN3CCN(C)CC3)c(C(F)(F)F)c2)cc1C#Cc1cnc2cccnn12", "concentration": "23.5 nM", "remaining activity [%]": 93}
{"SMILES": "FC(F)c1nc2ccccc2n1-c1nc(N2CCOCC2)nc(N2CCOCC2)n1", "concentration": "10 µM", "remaining activity [%]": 98}
{"SMILES": "COc1cc(Nc2cnc(C#N)c(O[C@H](C)CN(C)C)n2)ncc1-c1cnn(C)c1", "technique": "radiometric", "concentration": "1 µM", "remaining activity [%]": 96}
{"SMILES": "O=C(O)c1ccc2c(c1)nc(Nc1ccc(F)c(Cl)c1)c1ncncc12", "technique": "radiometric", "concentration": "1 µM", "remaining activity [%]": 12}
{"SMILES": "CC(C)(O)[C@H]1CC[C@H](Nc2ccc3ncc(-c4cccc(C(F)(F)F)c4)n3n2)CC1", "concentration": "1 µM", "remaining activity [%]": 78.4}
{"SMILES": "O=C(Nc1cnn(-c2csc(C(=O)NC3COC3)c2)c1)Nc1ccccc1Cl", "concentration": "5 µM", "remaining activity [%]": 97.6}
{"SMILES": "O=C(O)c1ccc2c(c1)nc(NCc1ccccc1)c1ncncc12", "technique": "radiometric", "concentration": "1 µM", "remaining activity [%]": 52}
{"SMILES": "CCCOc1ccc(OC)c(F)c1C(=O)c1ccc(C(=O)N[C@@H]2CNC[C@H]2NC(=O)c2ccc3[nH]ncc3c2)cc1", "concentration": "10 µM", "remaining activity [%]": 97}
{"SMILES": "O=C(O)c1ccc2c(c1)nc(NCCc1cccc(Cl)c1)c1ncncc12", "technique": "radiometric", "concentration": "1 µM", "remaining activity [%]": 38}
{"SMILES": "Oc1cccc(-c2nc(N3CCOCC3)c3oc4ncccc4c3n2)c1", "concentration": "10 µM", "remaining activity [%]": 82}
{"SMILES": "Cc1cnc(NC2CCOCC2)nc1-n1cnc(C(=O)NC(CN)c2cc(F)cc(Cl)c2)c1 (stereo not shown)", "technique": "radiometric", "concentration": "1 µM", "remaining activity [%]": 94}
{"SMILES": "CC(C)(C)c1nc(-c2cccc(NS(=O)(=O)c3c(F)cccc3F)c2F)c(-c2ccnc(N)n2)s1", "technique": "radiometric", "concentration": "1 µM", "remaining activity [%]": 99}
{"SMILES": "Cc1sc(C(=O)NC2COC2)cc1-n1cc(NC(=O)Nc2c(F)cccc2Cl)cn1", "concentration": "10 µM", "remaining activity [%]": 88.5}
{"SMILES": "O=C(O)c1ccc2c(c1)nc(Nc1ccc(F)c(Cl)c1)c1ccncc12", "technique": "radiometric", "concentration": "1 µM", "remaining activity [%]": 5}
